According to ChEMBL document CHEMBL1127482 (J Med Chem, 1994):
*1 amine or outer side, *2 acyl side, *3 side chain or, on linkers, in order; H or OH if unused. Where a SMILES comes first, the peptide text is derived from it. Bridges are numbered along the chain shown (N, C = ends). X1 = O=C(CC1(S[*:2])CCCCC1)[*:1]; X4 = C[C@H](S[*:2])C(=O)[*:1]

How the values were obtained:
[1] = species: Homo sapiens; assay: Inhibition of 10 uM ADP induced platelet aggregation in human platelet rich citreated plasma (PRP); assay type: functional
How it was run: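 Aggregation is read as the increase in light transmission in an aggregometer, with platelets used within 3 h of collection. IC50 comes from regression of dose-response curves for inhibition of maximal aggregation, adjusted against a standard run in each experiment.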

[2] = target: Integrin alpha-V/beta-5 (Homo sapiens, UniProt P06756+P18084); assay: Binding affinity against integrin alpha V-beta5 in enzyme linked immunosorbent assay (ELISA); assay type: protein-complex assay
Chain of Integrin alpha-V/beta-5 (P06756 31-889 limits assumed): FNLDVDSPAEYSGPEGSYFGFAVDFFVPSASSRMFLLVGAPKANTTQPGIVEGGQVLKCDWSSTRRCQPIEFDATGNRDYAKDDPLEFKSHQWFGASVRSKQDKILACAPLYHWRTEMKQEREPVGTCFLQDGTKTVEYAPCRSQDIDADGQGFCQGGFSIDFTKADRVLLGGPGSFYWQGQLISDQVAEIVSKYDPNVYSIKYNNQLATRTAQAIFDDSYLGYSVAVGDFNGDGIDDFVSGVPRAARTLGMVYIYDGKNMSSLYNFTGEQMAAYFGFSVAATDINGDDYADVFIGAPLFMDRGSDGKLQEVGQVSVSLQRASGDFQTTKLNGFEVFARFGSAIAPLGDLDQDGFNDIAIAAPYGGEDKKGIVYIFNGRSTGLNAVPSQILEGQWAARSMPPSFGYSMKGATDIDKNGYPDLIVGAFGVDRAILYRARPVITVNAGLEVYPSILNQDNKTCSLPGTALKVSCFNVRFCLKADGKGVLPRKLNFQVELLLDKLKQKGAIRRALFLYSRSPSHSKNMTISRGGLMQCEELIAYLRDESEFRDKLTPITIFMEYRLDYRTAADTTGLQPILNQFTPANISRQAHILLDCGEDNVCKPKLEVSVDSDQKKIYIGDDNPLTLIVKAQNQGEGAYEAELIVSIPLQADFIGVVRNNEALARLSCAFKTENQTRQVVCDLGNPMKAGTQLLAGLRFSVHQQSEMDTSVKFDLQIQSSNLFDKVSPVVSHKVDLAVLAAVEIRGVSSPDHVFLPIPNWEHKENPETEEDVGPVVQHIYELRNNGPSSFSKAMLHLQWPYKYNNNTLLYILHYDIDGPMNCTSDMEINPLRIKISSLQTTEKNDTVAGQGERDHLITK
Chain of Integrin alpha-V/beta-5 (P06756 891-1048 limits assumed): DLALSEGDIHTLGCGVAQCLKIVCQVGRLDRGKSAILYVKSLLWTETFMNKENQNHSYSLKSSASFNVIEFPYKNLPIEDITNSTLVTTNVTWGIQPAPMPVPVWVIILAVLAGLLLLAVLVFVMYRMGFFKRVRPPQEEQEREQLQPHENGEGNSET
Chain of Integrin alpha-V/beta-5 (P18084 24-799 limits assumed): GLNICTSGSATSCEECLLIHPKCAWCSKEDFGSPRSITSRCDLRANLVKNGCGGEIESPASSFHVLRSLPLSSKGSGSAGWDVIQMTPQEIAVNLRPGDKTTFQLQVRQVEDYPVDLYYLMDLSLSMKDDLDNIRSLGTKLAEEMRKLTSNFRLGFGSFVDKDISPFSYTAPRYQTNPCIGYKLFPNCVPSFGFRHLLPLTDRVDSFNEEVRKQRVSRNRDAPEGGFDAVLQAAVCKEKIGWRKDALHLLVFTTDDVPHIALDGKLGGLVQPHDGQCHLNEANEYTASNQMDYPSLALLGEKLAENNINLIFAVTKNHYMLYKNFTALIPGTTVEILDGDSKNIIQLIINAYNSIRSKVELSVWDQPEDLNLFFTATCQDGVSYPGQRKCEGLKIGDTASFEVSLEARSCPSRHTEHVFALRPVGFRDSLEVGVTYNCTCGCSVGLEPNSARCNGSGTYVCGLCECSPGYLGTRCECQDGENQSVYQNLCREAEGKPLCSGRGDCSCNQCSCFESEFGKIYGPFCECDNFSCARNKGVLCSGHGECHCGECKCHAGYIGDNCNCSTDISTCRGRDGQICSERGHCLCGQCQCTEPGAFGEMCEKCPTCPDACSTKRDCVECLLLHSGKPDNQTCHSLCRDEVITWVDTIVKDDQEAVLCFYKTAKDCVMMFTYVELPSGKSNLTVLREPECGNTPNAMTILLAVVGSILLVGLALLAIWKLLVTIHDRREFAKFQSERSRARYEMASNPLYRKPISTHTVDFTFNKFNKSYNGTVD
How it was run: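 It is added to wells coated with human vitronectin in 0.1 M carbonate, pH 9.6, with 10-fold serial peptide dilutions for 3 h at room temperature. Detection uses rabbit anti-VnR, HRP anti-rabbit IgG and o-phenylenediamine/H2O2.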

[3] = target: Integrin alpha-IIb/beta-3 (Homo sapiens, UniProt P05106+P08514); assay: Binding affinity against integrin alpha 2b-beta 3 in enzyme linked immunosorbent assay (ELISA); assay type: protein-complex assay
Chain of Integrin alpha-IIb/beta-3 (P05106 27-788 limits assumed): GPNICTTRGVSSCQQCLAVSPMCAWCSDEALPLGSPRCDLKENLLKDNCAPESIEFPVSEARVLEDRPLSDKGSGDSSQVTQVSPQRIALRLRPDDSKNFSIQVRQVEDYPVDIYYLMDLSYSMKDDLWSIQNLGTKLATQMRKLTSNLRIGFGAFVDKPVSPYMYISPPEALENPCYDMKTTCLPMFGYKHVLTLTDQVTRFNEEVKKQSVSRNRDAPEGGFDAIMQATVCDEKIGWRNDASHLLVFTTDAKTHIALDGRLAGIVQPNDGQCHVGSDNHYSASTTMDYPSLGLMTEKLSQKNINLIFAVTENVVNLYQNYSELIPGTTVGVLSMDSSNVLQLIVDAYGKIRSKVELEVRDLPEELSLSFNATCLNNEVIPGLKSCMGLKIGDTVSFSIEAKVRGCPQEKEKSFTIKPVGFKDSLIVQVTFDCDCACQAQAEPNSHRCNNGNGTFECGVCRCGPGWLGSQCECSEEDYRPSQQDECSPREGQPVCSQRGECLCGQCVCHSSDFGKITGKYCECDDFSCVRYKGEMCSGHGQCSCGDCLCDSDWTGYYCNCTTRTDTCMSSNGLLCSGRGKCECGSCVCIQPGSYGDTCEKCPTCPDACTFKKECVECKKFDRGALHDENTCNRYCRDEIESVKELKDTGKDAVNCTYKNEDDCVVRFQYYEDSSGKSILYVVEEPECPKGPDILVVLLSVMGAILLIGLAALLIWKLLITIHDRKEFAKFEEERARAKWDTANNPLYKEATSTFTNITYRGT
Chain of Integrin alpha-IIb/beta-3 (P08514 32-887 limits assumed): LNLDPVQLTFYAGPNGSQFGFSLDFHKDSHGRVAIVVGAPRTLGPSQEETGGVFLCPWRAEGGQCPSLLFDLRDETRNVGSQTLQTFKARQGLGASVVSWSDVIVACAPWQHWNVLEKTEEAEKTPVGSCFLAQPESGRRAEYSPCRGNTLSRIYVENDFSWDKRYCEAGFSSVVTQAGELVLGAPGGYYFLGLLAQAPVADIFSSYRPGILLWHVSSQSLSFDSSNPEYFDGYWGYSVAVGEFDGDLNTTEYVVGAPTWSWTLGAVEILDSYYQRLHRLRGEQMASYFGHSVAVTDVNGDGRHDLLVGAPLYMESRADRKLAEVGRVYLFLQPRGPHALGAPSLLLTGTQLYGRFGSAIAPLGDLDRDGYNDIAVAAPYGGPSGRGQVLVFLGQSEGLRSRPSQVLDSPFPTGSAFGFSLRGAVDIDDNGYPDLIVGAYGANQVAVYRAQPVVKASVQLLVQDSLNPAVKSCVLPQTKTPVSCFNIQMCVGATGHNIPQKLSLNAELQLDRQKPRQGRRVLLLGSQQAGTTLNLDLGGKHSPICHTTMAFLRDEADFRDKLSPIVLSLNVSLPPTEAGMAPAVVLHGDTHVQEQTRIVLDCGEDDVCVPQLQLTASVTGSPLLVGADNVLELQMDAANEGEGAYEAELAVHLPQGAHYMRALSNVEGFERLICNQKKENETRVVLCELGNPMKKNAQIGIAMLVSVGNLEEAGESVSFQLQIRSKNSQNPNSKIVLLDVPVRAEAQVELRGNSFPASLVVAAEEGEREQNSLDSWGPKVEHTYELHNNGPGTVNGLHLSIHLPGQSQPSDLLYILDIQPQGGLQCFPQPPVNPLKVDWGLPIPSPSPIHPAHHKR
Chain of Integrin alpha-IIb/beta-3 (P08514 891-1039 limits assumed): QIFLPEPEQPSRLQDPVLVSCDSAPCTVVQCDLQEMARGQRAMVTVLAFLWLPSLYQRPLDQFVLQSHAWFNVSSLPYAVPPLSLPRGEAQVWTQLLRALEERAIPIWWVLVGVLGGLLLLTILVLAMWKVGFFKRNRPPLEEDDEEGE
How it was run: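 Purified human platelet αIIbβ3 (from outdated platelets, octyl glucoside extract) in TBS with 20 mM octyl glucoside, 2 mM MgCl2 and 2 mM CaCl2 binds to plate-coated human fibrinogen (10 µg/mL in TBS) with 10-fold serial peptide dilutions for 3 h at room temperature. Bound receptor is detected with rabbit anti-αIIbβ3, then HRP anti-rabbit IgG, with o-phenylenediamine/H2O2 at pH 5.0. IC50 is reported.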

SMILES | IC50 [1] [nM] | IC50 [2] [nM] | IC50 [3] [nM]
COc1ccc(C[C@@H]2NC(=O)[C@H](CC(=O)O)NC(=O)CNC(=O)[C@H](CCCN=C(N)N)NC(=O)[C@@H]3CCCN3C(=O)[C@H](CC(N)=O)NC(=O)CC3(CCCCC3)SSC[C@@H](C(N)=O)NC(=O)[C@H](CCCN=C(N)N)NC2=O)cc1 (NPRGDY(Me)RC-NH2; linker N-8 via X1) | 170 | 4900 | –
COc1ccc(C[C@@H]2NC(=O)[C@H](CC(=O)O)NC(=O)CNC(=O)[C@H](CCCCN)NC(=O)[C@@H]3CCCN3C(=O)[C@H](CC(N)=O)NC(=O)[C@@H](NC(C)=O)CSSC[C@@H](C(N)=O)NC(=O)[C@H](CCCN=C(N)N)NC2=O)cc1 | 700 | – | –
CC(C)[C@H]1NC(=O)[C@H](CC(=O)O)NC(=O)CNC(=O)[C@H](CCCN=C(N)N)NC(=O)[C@@H](Cc2c[nH]cn2)NC(=O)CNC(=O)[C@@H](N)CCC/N=C(/N)NC(=O)[C@H](N)C2(CCCCC2)SSC[C@@H](C(=O)N[C@@H](CCCN=C(N)N)C(=O)O)NC(=O)[C@H](CCCN=C(N)N)NC1=O | 690 | – | –
COc1ccc(C[C@@H]2NC(=O)[C@H](CC(=O)O)NC(=O)CNC(=O)[C@H](CCCNC(=N)N)NC(=O)[C@@H]3CCCN3C(=O)[C@H](CC(N)=O)NC(=O)[C@@H](NC(C)=O)CSSC[C@@H](C(N)=O)NC(=O)[C@H](CCCN)NC2=O)cc1 | – | 7700 | –
COc1ccc(C[C@@H]2NC(=O)[C@H](CC(=O)O)NC(=O)CNC(=O)[C@H](CCCNC(=N)N)NC(=O)[C@@H]3CCCN3C(=O)[C@H](CC(N)=O)NC(=O)[C@@H](NC(C)=O)CSSC[C@@H](C(N)=O)NC(=O)[C@H](C)NC2=O)cc1 | – | 8850 | –
COc1ccc(C[C@@H]2NC(=O)[C@H](CC(=O)O)NC(=O)CNC(=O)[C@H](CCCNC(=N)N)NC(=O)[C@@H]3CCCN3C(=O)[C@H](CC(N)=O)NC(=O)[C@@H](NC(C)=O)CSSC[C@@H](C(N)=O)NC(=O)[C@H](CCC(=O)O)NC2=O)cc1 | – | 9470 | –
COc1ccc(C[C@@H]2NC(=O)[C@H](CC(=O)O)NC(=O)CNC(=O)[C@H](CCCN=C(N)N)NC(=O)[C@@H]3CCCN3C(=O)[C@H](CC(N)=O)NC(=O)[C@H](C)SSC[C@@H](C(N)=O)NC(=O)[C@H](CCCN=C(N)N)NC2=O)cc1 (NPRGDY(Me)RC-NH2; linker N-8 via X4) | 170 | – | –
COc1ccc(C[C@@H]2NC(=O)[C@H](CC(=O)O)NC(=O)CNC(=O)[C@H](CCCNC(=N)N)NC(=O)[C@@H]3CCCN3C(=O)[C@H](CC(N)=O)NC(=O)[C@@H](NC(C)=O)CSSC[C@@H](C(N)=O)NC(=O)[C@H](CCCCN)NC2=O)cc1 | – | 5820 | –
COc1ccc(C[C@@H]2NC(=O)[C@H](CC(=O)O)NC(=O)CNC(=O)[C@H](CCCNC(=N)N)NC(=O)[C@@H]3CCCN3C(=O)[C@H](CC(N)=O)NC(=O)[C@@H](NC(C)=O)CSSC[C@@H](C(N)=O)NC(=O)[C@H](CC(C)C)NC2=O)cc1 | 7600 | 7140 | –
COc1ccc(C[C@@H]2NC(=O)[C@H](CC(=O)O)NC(=O)CNC(=O)[C@H](CCCN=C(N)N)NC(=O)[C@@H]3CCCN3C(=O)[C@H](CC(N)=O)NC(=O)CCSSC[C@@H](C(N)=O)NC(=O)[C@H](CCCN=C(N)N)NC2=O)cc1 | – | 3000 | –
CC[C@H](C)[C@@H]1NC(=O)[C@@H](NC(C)=O)CSSC[C@@H](C(N)=O)NC(=O)[C@H](CCCN=C(N)N)NC(=O)[C@H](Cc2ccc(O)cc2)NC(=O)[C@H](CC(=O)O)NC(=O)CNC(=O)[C@H](CCCN=C(N)N)NC(=O)[C@@H]2CCCN2C1=O (Ac-CIPRGDYRC-NH2; disulfide 1-9) | 330 | – | –
CCCCOc1ccc(C[C@@H]2NC(=O)[C@H](CC(=O)O)NC(=O)CNC(=O)[C@H](CCCN=C(N)N)NC(=O)[C@@H]3CCCN3C(=O)[C@H]([C@@H](C)CC)NC(=O)[C@@H](NC(C)=O)CSSC[C@@H](C(N)=O)NC(=O)[C@H](CCCN=C(N)N)NC2=O)cc1 | 480 | – | –

The remaining lines, values ahead:

IC50 [1] [nM] | IC50 [2] [nM] | IC50 [3] [nM] | SMILES
520 | 10000 | – | COc1ccc(C[C@@H]2NC(=O)[C@H](CC(=O)O)NC(=O)CNC(=O)[C@H](CCCNC(=N)N)NC(=O)[C@@H](Cc3ccc(O)cc3)NC(=O)CNC(=O)[C@@H](NC(=O)[C@@H](N)CCCNC(=N)N)C3(CCCCC3)SSC[C@@H](C(=O)N[C@@H](CCCNC(=N)N)C(=O)O)NC(=O)[C@H](CCCNC(=N)N)NC2=O)cc1
600 | – | – | N=C(N)NCCC[C@H](NC(=O)[C@@H]1CSSC2(CCCCC2)[C@H](NC(=O)[C@@H](N)CCCNC(=N)N)C(=O)NCC(=O)N[C@@H](Cc2c[nH]cn2)C(=O)N[C@@H](CCCNC(=N)N)C(=O)NCC(=O)N[C@@H](CC(=O)O)C(=O)N[C@@H](CCc2ccccc2)C(=O)N[C@@H](CCCNC(=N)N)C(=O)N1)C(=O)O
2750 | 7200 | – | COc1ccc(C[C@@H]2NC(=O)[C@H](CC(=O)O)NC(=O)CNC(=O)[C@H](CCCN=C(N)N)NC(=O)[C@H](Cc3c[nH]cn3)NC(=O)[C@H](CC(=O)O)NC(=O)[C@@H](NC(=O)[C@@H](N)CCCN=C(N)N)C3(CCCCC3)SSC[C@@H](C(=O)N[C@@H](CCCN=C(N)N)C(=O)O)NC(=O)[C@H](CCCN=C(N)N)NC2=O)cc1
– | 9900 | – | CC[C@H](C)[C@@H]1NC(=O)[C@@H](NC(=O)[C@@H](N)CCCN=C(N)N)C2(CCCCC2)SSC[C@@H](C(=O)N[C@@H](CCCN=C(N)N)C(=O)O)NC(=O)[C@H](CCCN=C(N)N)NC(=O)[C@H](Cc2ccc(OC)cc2)NC(=O)[C@H](CC(=O)O)NC(=O)CNC(=O)[C@H](CCCN=C(N)N)NC(=O)[C@H](Cc2c[nH]cn2)NC1=O
850 | 8800 | – | COc1ccc(C[C@@H]2NC(=O)[C@H](CC(=O)O)NC(=O)CNC(=O)[C@H](CCCNC(=N)N)NC(=O)[C@H](Cc3ccc(O)cc3)NC(=O)CNC(=O)[C@@H](NC(=O)[C@@H](N)CCCNC(=N)N)C3(CCCCC3)SSC[C@@H](C(=O)N[C@@H](CCCNC(=N)N)C(=O)O)NC(=O)[C@H](CCCNC(=N)N)NC2=O)cc1
– | 3460 | – | COc1ccc(C[C@@H]2NC(=O)[C@H](CC(=O)O)NC(=O)CNC(=O)[C@H](CCCNC(=N)N)NC(=O)[C@@H]3CCCN3C(=O)[C@H](CC(N)=O)NC(=O)[C@@H](NC(C)=O)CSSC[C@@H](C(N)=O)NC(=O)[C@H](CCCNC(N)=O)NC2=O)cc1
– | – | 150 | CC(C)C[C@@H]1NC(=O)[C@H](CC(=O)O)NC(=O)CNC(=O)[C@H](CCCNC(=N)N)NC(=O)[C@H](Cc2c[nH]cn2)NC(=O)CNC(=O)[C@H](NC(=O)CN)C(C)(C)SSC[C@@H](C(=O)N[C@@H](C)C(=O)O)NC(=O)[C@H](CCCNC(=N)N)NC1=O (stereo in doubt; 2)
100 | 10000 | – | CCCCOc1ccc(C[C@@H]2NC(=O)[C@H](CC(=O)O)NC(=O)CNC(=O)[C@H](CCCNC(=N)N)NC(=O)[C@@H]3CCCN3C(=O)[C@H](CC(N)=O)NC(=O)[C@@H](NC(C)=O)CSSC[C@@H](C(N)=O)NC(=O)[C@H](CCCNC(=N)N)NC2=O)cc1
990 | – | – | COc1ccc(C[C@@H]2NC(=O)[C@H](CC(=O)O)NC(=O)CNC(=O)[C@H](CCCN=C(N)N)NC(=O)[C@H](Cc3c[nH]cn3)NC(=O)[C@H](CC(N)=O)NC(=O)[C@@H](NC(=O)[C@@H](N)CCCN=C(N)N)C3(CCCCC3)SSC[C@@H](C(=O)N[C@@H](CCCN=C(N)N)C(=O)O)NC(=O)[C@H](CCCN=C(N)N)NC2=O)cc1
– | 8260 | – | CC(C)C[C@@H]1NC(=O)[C@H](CC(=O)O)NC(=O)CNC(=O)[C@H](CCCNC(=N)N)NC(=O)[C@H](Cc2c[nH]cn2)NC(=O)CNC(=O)[C@H](NC(=O)CN)C(C)(C)SSC[C@@H](C(=O)N[C@@H](C)C(=O)O)NC(=O)[C@H](CCCNC(=N)N)NC1=O (stereo in doubt; 1)
– | 1700 | – | COc1ccc(C[C@@H]2NC(=O)[C@H](CC(=O)O)NC(=O)CNC(=O)[C@H](CCCNC(=N)N)NC(=O)[C@@H]3CCCN3C(=O)CNC(=O)[C@@H](NC(=O)[C@@H](N)CCCNC(=N)N)C3(CCCCC3)SSC[C@@H](C(=O)N[C@@H](CCCNC(=N)N)C(=O)O)NC(=O)[C@H](CCCNC(=N)N)NC2=O)cc1
970 | – | – | NC(N)=NCCC[C@H](NC(=O)[C@@H]1CSSC2(CCCCC2)[C@H](NC(=O)[C@@H](N)CCCN=C(N)N)C(=O)NCC(=O)N[C@@H](Cc2c[nH]cn2)C(=O)N[C@@H](CCCN=C(N)N)C(=O)NCC(=O)N[C@@H](CC(=O)O)C(=O)N[C@@H](Cc2ccc(O)cc2)C(=O)N[C@@H](CCCN=C(N)N)C(=O)N1)C(=O)O
150 | – | – | COc1ccc(C[C@@H]2NC(=O)[C@H](CC(=O)O)NC(=O)CNC(=O)[C@H](CCCN=C(N)N)NC(=O)[C@@H]3CCCN3C(=O)[C@H](CC(N)=O)NC(=O)[C@@H](NC(C)=O)C3(CCCCC3)SSC[C@@H](C(N)=O)NC(=O)[C@H](CCCN=C(N)N)NC2=O)cc1 [listing 1 of 2 here]
400 | – | – | COc1ccc(C[C@@H]2NC(=O)[C@H](CC(=O)O)NC(=O)CNC(=O)[C@H](CCCN=C(N)N)NC(=O)[C@@H](Cc3c[nH]cn3)NC(=O)CNC(=O)[C@@H](NC(=O)[C@@H](N)CCCN=C(N)N)C3(CCCCC3)SSC[C@@H](C(=O)N[C@@H](CCCN=C(N)N)C(=O)O)NC(=O)[C@H](CCCN=C(N)N)NC2=O)cc1
– | 2340 | – | COc1ccc(C[C@@H]2NC(=O)[C@H](CC(=O)O)NC(=O)CNC(=O)[C@H](CCCN=C(N)N)NC(=O)[C@@H]3CCCN3C(=O)[C@H](CC(N)=O)NC(=O)[C@@H](NC(C)=O)C3(CCCCC3)SSC[C@@H](C(N)=O)NC(=O)[C@H](CCCN=C(N)N)NC2=O)cc1 [listing 2 of 2 here]
950 | 6600 | – | COc1ccc(C[C@@H]2NC(=O)[C@H](CC(=O)O)NC(=O)CNC(=O)[C@H](CCCN=C(N)N)NC(=O)[C@H](Cc3c[nH]cn3)NC(=O)[C@H](CO)NC(=O)[C@@H](NC(=O)[C@@H](N)CCCN=C(N)N)C3(CCCCC3)SSC[C@@H](C(=O)N[C@@H](CCCN=C(N)N)C(=O)O)NC(=O)[C@H](CCCN=C(N)N)NC2=O)cc1
